Assay results reported in ChEMBL document CHEMBL2177094, “Structure dependence of long-chain [18F]fluorothia fatty acids as myocardial fatty acid oxidation probes” (J Med Chem, 2012).

Tests used:
[1] = system: Heart; test: Drug uptake in overnight fasted Sprague-Dawley rat heart at 9 to 11 MBq, iv at 5 mins by microPET analysis; format: ADME, organism-based; conditions: in vivo
Outline: (§1)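 Female rats fasted overnight, under isoflurane. 18F-labelled tracer (9–11 MBq) given into a tail vein. Dynamic PET acquisition over the upper thorax for 50 min, then a static whole-body scan 55–115 min post-injection. 2–5 rats per tracer.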

[2] = system: Liver; test: Drug uptake in overnight fasted Sprague-Dawley rat liver at 9 to 11 MBq, iv at 5 mins by microPET analysis; format: ADME, organism-based; conditions: in vivo; outline: as §1
[3] = system: Muscle tissue; test: Biodistribution in overnight fasted Sprague-Dawley rat muscle pellet fraction at 0.7 to 1.4 MBq, iv preincubated with POCA for 2 hrs before compound administration measured at 120 mins post treatment by Folch-type extraction method; format: ADME, organism-based; conditions: in vivo
Outline: (§2)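 Female Sprague-Dawley rats, fasted overnight, under isoflurane (3.5% induction, 1.5% maintenance). [18F] tracer in 0.5–1.0% BSA/saline was given by tail vein. POCA group: 30 mg/kg i.p. 120 min before tracer. About 0.5 g tissue was homogenized and sonicated in chloroform/methanol (2:1) at 0 °C, then 40% urea and 5% H2SO4 were added and spun 10 min at 1,800 g. Aqueous, organic and pellet fractions were counted as % of total.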

[4] = system: Muscle tissue; test: Biodistribution in overnight fasted Sprague-Dawley rat muscle aqueous fraction at 0.7 to 1.4 MBq, iv preincubated with POCA for 2 hrs before compound administration measured at 120 mins post treatment by Folch-type extraction method; format: ADME, organism-based; conditions: in vivo; outline: as §2
[5] = system: Liver; test: Biodistribution in overnight fasted Sprague-Dawley rat liver pellet fraction at 0.7 to 1.4 MBq, iv preincubated with POCA for 2 hrs before compound administration measured at 120 mins post treatment by Folch-type extraction method; format: ADME, organism-based; conditions: in vivo; outline: as §2
[6] = system: Heart; test: Biodistribution in overnight fasted Sprague-Dawley rat heart pellet fraction at 0.7 to 1.4 MBq, iv preincubated with POCA for 2 hrs before compound administration measured at 120 mins post treatment by Folch-type extraction method; format: ADME, organism-based; conditions: in vivo; outline: as §2
[7] = system: Liver; test: Biodistribution in overnight fasted Sprague-Dawley rat liver organic fraction at 0.7 to 1.4 MBq, iv at 120 mins by Folch-type extraction method; format: ADME, organism-based; conditions: in vivo, 2 h; outline: as §2
[8] = system: Heart; test: Biodistribution in overnight fasted Sprague-Dawley rat heart organic fraction at 0.7 to 1.4 MBq, iv at 120 mins by Folch-type extraction method; format: ADME, organism-based; conditions: in vivo, 2 h; outline: as §2
[9] = system: Muscle tissue; test: Biodistribution in overnight fasted Sprague-Dawley rat muscle organic fraction at 0.7 to 1.4 MBq, iv preincubated with POCA for 2 hrs before compound administration measured at 30 mins post treatment by Folch-type extraction method; format: ADME, organism-based; conditions: in vivo, 0.5 h; outline: as §2
[10] = system: Liver; test: Biodistribution in overnight fasted Sprague-Dawley rat liver pellet fraction at 0.7 to 1.4 MBq, iv preincubated with POCA for 2 hrs before compound administration measured at 30 mins post treatment by Folch-type extraction method; format: ADME, organism-based; conditions: in vivo, 0.5 h; outline: as §2
[11] = system: Liver; test: Biodistribution in overnight fasted Sprague-Dawley rat liver aqueous fraction at 0.7 to 1.4 MBq, iv preincubated with POCA for 2 hrs before compound administration measured at 30 mins post treatment by Folch-type extraction method; format: ADME, organism-based; conditions: in vivo, 0.5 h; outline: as §2
[12] = system: Heart; test: Biodistribution in overnight fasted Sprague-Dawley rat heart pellet fraction at 0.7 to 1.4 MBq, iv preincubated with POCA for 2 hrs before compound administration measured at 30 mins post treatment by Folch-type extraction method; format: ADME, organism-based; conditions: in vivo, 0.5 h; outline: as §2
[13] = system: Heart; test: Biodistribution in overnight fasted Sprague-Dawley rat heart aqueous fraction at 0.7 to 1.4 MBq, iv preincubated with POCA for 2 hrs before compound administration measured at 30 mins post treatment by Folch-type extraction method; format: ADME, organism-based; conditions: in vivo, 0.5 h; outline: as §2
[14] = system: Liver; test: Biodistribution in overnight fasted Sprague-Dawley rat liver pellet fraction at 0.7 to 1.4 MBq, iv at 30 mins by Folch-type extraction method; format: ADME, organism-based; conditions: in vivo, 0.5 h; outline: as §2
[15] = system: Liver; test: Biodistribution in overnight fasted Sprague-Dawley rat liver organic fraction at 0.7 to 1.4 MBq, iv at 30 mins by Folch-type extraction method; format: ADME, organism-based; conditions: in vivo, 0.5 h; outline: as §2
[16] = system: Heart; test: Biodistribution in overnight fasted Sprague-Dawley rat heart pellet fraction at 0.7 to 1.4 MBq, iv at 30 mins by Folch-type extraction method; format: ADME, organism-based; conditions: in vivo, 0.5 h; outline: as §2
[17] = system: Heart; test: Biodistribution in overnight fasted Sprague-Dawley rat heart organic fraction at 0.7 to 1.4 MBq, iv at 30 mins by Folch-type extraction method; format: ADME, organism-based; conditions: in vivo, 0.5 h; outline: as §2
[18] = system: Heart; test: Biodistribution in overnight fasted Sprague-Dawley rat heart aqueous fraction at 0.7 to 1.4 MBq, iv at 30 mins by Folch-type extraction method; format: ADME, organism-based; conditions: in vivo, 0.5 h; outline: as §2
[19] = system: Bone; test: Drug uptake in overnight fasted Sprague-Dawley rat bone at 0.7 to 1.4 MBq, iv preincubated with POCA for 2 hrs before compound administration measured at 120 mins post treatment; format: ADME, organism-based, Bone element; conditions: in vivo
Outline: (§3)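 Overnight-fasted female Sprague-Dawley rats under isoflurane received the [18F] tracer in 0.5–1.0% BSA/saline by tail vein. POCA group: 30 mg/kg i.p. 2 h before tracer. Tissues were excised at 30 or 120 min, weighed and gamma-counted with decay correction. Uptake = % dose kg/g, i.e. CPM tissue × body wt (kg) × 100 / (tissue wt (g) × CPM dose). n = 5–6.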

[20] = system: Brain; test: Drug uptake in overnight fasted Sprague-Dawley rat brain at 0.7 to 1.4 MBq, iv preincubated with POCA for 2 hrs before compound administration measured at 120 mins post treatment; format: ADME, organism-based; conditions: in vivo; outline: as §3
[21] = system: Liver; test: Drug uptake in overnight fasted Sprague-Dawley rat liver at 0.7 to 1.4 MBq, iv preincubated with POCA for 2 hrs before compound administration measured at 120 mins post treatment; format: ADME, organism-based; conditions: in vivo
Outline: (§4)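 Female rats fasted overnight, under isoflurane (3.5% induction, 1.5% maintenance). 18F-labelled tracer formulated in 0.5–1.0% BSA/saline, injected via tail vein. Tissues harvested at 30 or 120 min, weighed, gamma-counted, decay-corrected. Uptake expressed as % dose kg/g, i.e. tissue CPM × body wt (kg) × 100 / (tissue wt (g) × dose CPM). POCA groups received 30 mg/kg i.p. 2 h before tracer. n = 5–6.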

[22] = system: Muscle tissue; test: Drug uptake in overnight fasted Sprague-Dawley rat muscle at 0.7 to 1.4 MBq, iv at 120 mins; format: ADME, organism-based; conditions: in vivo, 2 h; outline: as §4
[23] = system: Kidney; test: Drug uptake in overnight fasted Sprague-Dawley rat kidney at 0.7 to 1.4 MBq, iv at 120 mins; format: ADME, organism-based; conditions: in vivo, 2 h; outline: as §4
[24] = system: Lung; test: Drug uptake in overnight fasted Sprague-Dawley rat lung at 0.7 to 1.4 MBq, iv at 120 mins; format: ADME, organism-based; conditions: in vivo, 2 h; outline: as §4
[25] = system: Muscle tissue; test: Drug uptake in overnight fasted Sprague-Dawley rat muscle at 0.7 to 1.4 MBq, iv preincubated with POCA for 2 hrs before compound administration measured at 30 mins post treatment; format: ADME, organism-based; conditions: in vivo, 0.5 h; outline: as §4
[26] = system: Brain; test: Drug uptake in overnight fasted Sprague-Dawley rat brain at 0.7 to 1.4 MBq, iv preincubated with POCA for 2 hrs before compound administration measured at 30 mins post treatment; format: ADME, organism-based; conditions: in vivo, 0.5 h; outline: as §3
[27] = system: Kidney; test: Drug uptake in overnight fasted Sprague-Dawley rat kidney at 0.7 to 1.4 MBq, iv preincubated with POCA for 2 hrs before compound administration measured at 30 mins post treatment; format: ADME, organism-based; conditions: in vivo, 0.5 h; outline: as §4
[28] = system: Kidney; test: Drug uptake in overnight fasted Sprague-Dawley rat kidney at 0.7 to 1.4 MBq, iv at 30 mins; format: ADME, organism-based; conditions: in vivo, 0.5 h; outline: as §4
[29] = system: Blood; test: Drug uptake in overnight fasted Sprague-Dawley rat blood at 0.7 to 1.4 MBq, iv at 30 mins; format: ADME, organism-based; conditions: in vivo, 0.5 h; outline: as §3

Drug uptake [1]	Drug uptake [2]	Drug uptake [3] [%]	Drug uptake [4] [%]	Drug uptake [5] [%]	Drug uptake [6] [%]	Drug uptake [7] [%]	Drug uptake [8] [%]	Drug uptake [9] [%]	Drug uptake [10] [%]	Drug uptake [11] [%]	Drug uptake [12] [%]	Drug uptake [13] [%]	Drug uptake [14] [%]	Drug uptake [15] [%]	Drug uptake [16] [%]	Drug uptake [17] [%]	Drug uptake [18] [%]	Drug uptake [19] [%IDKg/g]	Drug uptake [20] [%IDKg/g]	Structure (SMILES)	also measured
Active	Active	35.36	11.37	23.82	29.14	34.75	9.34	43.19	24.88	16.3	23.8	10.15	71.69	19.87	88.67	8.46	2.86	0.299	0.0206	O=C(O)CCSCCCC/C=C\CCCCCCCC[18F]	Drug uptake [21]: 0.1666 %IDKg/g; Drug uptake [22]: 0.0171 %IDKg/g; Drug uptake [23]: 0.1244 %IDKg/g; Drug uptake [24]: 0.0228 %IDKg/g; Drug uptake [25]: 0.0297 %IDKg/g; Drug uptake [26]: 0.0368 %IDKg/g; Drug uptake [27]: 0.1932 %IDKg/g; Drug uptake [28]: 0.2035 %IDKg/g; Drug uptake [29]: 0.0441 %IDKg/g
Active	Active	31.41	9.3	27.76	22.48	35.26	28.56	43.43	34.35	10.75	32.16	3.84	44.72	45.61	70.16	25.81	4.02	0.2104	0.0519	O=C(O)CCCCSCCCCCCCCCCCC[18F]	Drug uptake [21]: 0.419 %IDKg/g; Drug uptake [22]: 0.0263 %IDKg/g; Drug uptake [23]: 0.1629 %IDKg/g; Drug uptake [24]: 0.0702 %IDKg/g; Drug uptake [25]: 0.0639 %IDKg/g; Drug uptake [26]: 0.0879 %IDKg/g; Drug uptake [27]: 0.3441 %IDKg/g; Drug uptake [28]: 0.2095 %IDKg/g; Drug uptake [29]: 0.029 %IDKg/g
Active	Active	32.69	19.16	38.47	24.47	31.39	18.88	42.23	38.07	20.23	32.81	15.28	38.21	48.25	58.8	38.56	2.63	0.6549	0.0578	O=C(O)CCSCCCCCCCCCCCC[18F]	Drug uptake [21]: 0.4433 %IDKg/g; Drug uptake [22]: 0.0109 %IDKg/g; Drug uptake [23]: 0.1014 %IDKg/g; Drug uptake [24]: 0.0183 %IDKg/g; Drug uptake [25]: 0.0333 %IDKg/g; Drug uptake [26]: 0.04879 %IDKg/g; Drug uptake [27]: 0.2477 %IDKg/g; Drug uptake [28]: 0.209 %IDKg/g; Drug uptake [29]: 0.07 %IDKg/g
Active	Active	32.62	9.12	22.07	21.68	55.69	26.14	47.15	16.53	31.69	24.67	7.73	32.97	51.66	78.72	17.29	3.97	0.4042	0.031	O=C(O)CCSCCCCCCCCCCCCCC[18F]	Drug uptake [21]: 0.1341 %IDKg/g; Drug uptake [22]: 0.0181 %IDKg/g; Drug uptake [23]: 0.0726 %IDKg/g; Drug uptake [24]: 0.0339 %IDKg/g; Drug uptake [25]: 0.0443 %IDKg/g; Drug uptake [26]: 0.0385 %IDKg/g; Drug uptake [27]: 0.235 %IDKg/g; Drug uptake [28]: 0.1872 %IDKg/g; Drug uptake [29]: 0.0392 %IDKg/g
